One data set concerns Pseudomonas aeruginosa. Description: Antibacterial activity against Pseudomonas aeruginosa after 20 hrs by liquid growth inhibition assay. Format: functional. A digest of the protocol: (§1)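 Liquid growth inhibition with peptides dissolved in distilled water, final 20–640 μg.mL-1, added to mid-log bacteria at starting D600 = 0.001. Standard strains in poor broth (1% peptone, 0.5% NaCl, pH 7.5); pathogenic strains in poor broth plus 0.3% beef extract. Incubated 20 h at 30°C; growth read as OD at 595 nm; MIC taken as lowest concentration giving 100% inhibition.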

A further data set has as its system Vibrio aestuarianus. The data set is described as follows: Antibacterial activity against Vibrio aestuarianus after 20 hrs by liquid growth inhibition assay. In kind it is functional. Put shortly: (§2)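 Vibrios cultured in saline poor broth (1% peptone, 1.5% NaCl, pH 7.2), diluted from mid-log phase to starting D600 = 0.001, then exposed to water-dissolved peptides at final 20–640 μg.mL-1. Incubated 20 h at 18°C; OD read at 595 nm. MIC is the lowest concentration giving 100% inhibition.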

The next data set relates to Escherichia coli. The data set is described as follows: Antibacterial activity against Escherichia coli after 20 hrs by liquid growth inhibition assay. In kind it is functional. A digest of the protocol:
as §1

A short description of data set [1]: Toxicity in rabbit erythrocytes assessed as hemolysis up to 320 ug/ml. In kind it is cell-based, Oryctolagus cuniculus, Erythrocyte. The note with it: read-out: Activity. Put shortly:
(§3)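 Freshly isolated rabbit erythrocytes were incubated 1 h at 37°C with peptide in PBS at 20 to 320 μg.mL−1. Supernatant OD was read at 415 nm, with PBS as zero and 1% Triton X-100 as 100% hemolysis; triplicate for each concentration and control.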

Data set [2] in a line: (§4) Cytotoxicity against CHOK1 cells assessed as cell viability at 640 ug/ml after 36 hrs by MTT assay. Format: cell-based, Cricetulus griseus, CHO-K1. The note with it: chinese hamster, CHO-K1 cells; read-out: Activity. A digest of the protocol: (§5)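 CHO-K1 cells (1.34×10^4/well) in Ham F12 with L-glutamine and 10% foetal calf serum were preincubated 6 h at 37 °C, 5% CO2. Peptides in PBS were added at final 20–640 μg.mL−1 for 36 h. Viability was read by MTT reduction at 570 nm, with PBS as 100% and 1% Triton X-100 as 0% viability; triplicates.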
(Tetrazolium dyes change colour on reduction, which living cells bring about.)

In another data set the test system is Vibrio harveyi. The data set is described as follows: Antibacterial activity against Vibrio harveyi after 20 hrs by liquid growth inhibition assay. In kind it is functional. Put shortly:
as §2

Another data set deals with Vibrio splendidus. Description: Antibacterial activity against Vibrio splendidus after 20 hrs by liquid growth inhibition assay. In kind it is functional. Put shortly:
as §2

Another data set relates to Enterococcus faecalis. The data set is described as follows: Antibacterial activity against Enterococcus faecalis after 20 hrs by liquid growth inhibition assay. In kind it is functional. Put shortly: (§6)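 Bacteria grown in brain heart infusion and challenged at mid-log phase (starting D600 = 0.001) with water-dissolved peptides at final 20–640 μg.mL-1. After 20 h at 30°C, OD at 595 nm was read. MIC is the lowest concentration giving complete (100%) growth inhibition.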

In the next data set the test system is Staphylococcus aureus. Description: Antibacterial activity against Staphylococcus aureus after 20 hrs by liquid growth inhibition assay. In kind it is functional. Put shortly:
as §1

A further data set concerns Salmonella typhimurium. Description: Antibacterial activity against Salmonella typhimurium after 20 hrs by liquid growth inhibition assay. In kind it is functional, Salmonella enterica subsp. enterica serovar Typhimurium. A digest of the protocol:
as §1

The next data set relates to Vibrio alginolyticus. Description: Antibacterial activity against Vibrio alginolyticus after 20 hrs by liquid growth inhibition assay. In kind it is functional. A digest of the protocol: as §2
The test system of another data set is Listeria monocytogenes. The data set is described as follows: Antibacterial activity against Listeria monocytogenes after 20 hrs by liquid growth inhibition assay. Format: functional. Put shortly: as §6
In a further data set the test system is Priestia megaterium. The data set is described as follows: Antibacterial activity against Bacillus megaterium after 20 hrs by liquid growth inhibition assay. In kind it is functional. Put shortly: as §1
The test system of another data set is Klebsiella pneumoniae. Description: Antibacterial activity against Klebsiella pneumoniae after 20 hrs by liquid growth inhibition assay. Format: functional. A digest of the protocol: as §1
A short description of data set [3]: Ratio of toxicity in CHOK1 cells to MIC for Listeria monocytogenes. In kind it is functional, CHO-K1.
In data set [4] the test system is CHO-K1. Description: Cytotoxicity against CHOK1 cells assessed as cell viability up to 40 ug/ml after 36 hrs by MTT assay. Format: cell-based, Cricetulus griseus. The note with it: chinese hamster, cho-k1, 36 h. Put shortly: as §5
Data set [5] can be described thus: Ratio of toxicity in CHOK1 cells to MIC for Salmonella typhimurium. Format: functional, CHO-K1.
The nature of data set [6]: Ratio of toxicity in CHOK1 cells to MIC for Staphylococcus aureus. Format: functional, CHO-K1.
For data set [7], the system named is CHO-K1. Described as §4. In kind it is cell-based, Cricetulus griseus. As to conditions: chinese hamster, cho-k1, 36 h. Put shortly: as §5
Data set [8] can be described thus: Toxicity in rabbit erythrocytes assessed as hemolysis. Format: cell-based, Oryctolagus cuniculus, Erythrocyte. As to conditions: read-out: HD50 (the source's name). A digest of the protocol:
as §3

Data set [9] can be described thus: Cytotoxicity against CHOK1 cells assessed as cell viability at 160 ug/ml after 36 hrs by MTT assay. Format: cell-based, Cricetulus griseus. The note with it: chinese hamster, CHO-K1 cells; read-out: Activity. A digest of the protocol:
as §5

Data set [10] in a line: Ratio of HD50 for rabbit erythrocytes to MIC for Staphylococcus aureus. In kind it is functional.
The mark [11] stands for this setting: Salmonella enterica subsp. enterica serovar Typhimurium.

In brackets after ≈: the same amount, converted by molar mass. Activity calls are given as the source filed them. No cut-off for these calls is given here. Starred links: 1 amine or outer side, 2 acyl side, 3 side chain; linkers in the order of their positions; H or OH if unused. Non-standard residues stand in square brackets, D forms with d. Residues, ends and D or L forms follow the SMILES beside them. *: point of attachment. azaβ3(1Nal) = O=C(CN(Cc1cccc2ccccc12)N[*:1])[*:2]; X2 = O=C(CN(Cc1ccc2ccccc2c1)N[*:1])[*:2]; X1 = NC(=O)CN(Cc1cccc2ccccc12)N*; X3 = NC(=O)CN(Cc1ccc2ccccc2c1)N*; X4 = NCCCCN(CC(=O)[*:2])N[*:1]

Consider H-ALSGKAFLRF-NH2, for which the MIC (usually the lowest concentration found to suppress growth) with Pseudomonas aeruginosa is 640 µg/mL; in the data set with Vibrio aestuarianus, 80 µg/mL; with Escherichia coli, 80 µg/mL; against Vibrio harveyi it was 320 µg/mL; in the data set with Vibrio splendidus it was 40 µg/mL; against Staphylococcus aureus, 320 µg/mL. Moreover, the MIC was 320 µg/mL against Salmonella typhimurium (Salmonella enterica), 320 µg/mL against Vibrio alginolyticus, 80 µg/mL in the data set with Priestia megaterium and above 640 µg/mL against Klebsiella pneumoniae. The hemolysis in data set [1] is below 1.5%. Besides, in [2], the viability at 36 h, 640 ug/ml worked out at 87%. In addition, the MIC entry in the data set with Enterococcus faecalis and with Listeria monocytogenes was “inactive” each time.

In the case of `CC(C)C[C@H](NC(=O)CN(Cc1ccc2ccccc2c1)NC(=O)[C@H](C)NC(=O)[C@H](CCCCN)NC(=O)CNC(=O)[C@H](CO)NC(=O)[C@H](CC(C)C)NC(=O)[C@H](C)N)C(=O)N[C@@H](CCCNC(=N)N)C(=O)N[C@@H](Cc1ccccc1)C(N)=O` (H-ALSGKA[X2]LRF-NH2), the MIC in the data set with Pseudomonas aeruginosa is 160 µg/mL (≈ 136 µM); against Vibrio aestuarianus it was 40 µg/mL (≈ 34.1 µM); with Escherichia coli, 320 µg/mL (≈ 273 µM); with Vibrio harveyi, 40 µg/mL (≈ 34.1 µM); in the data set on Vibrio splendidus, 20 µg/mL (≈ 17 µM); against Enterococcus faecalis it was above 640 µg/mL. Moreover, the MIC against Staphylococcus aureus, against Salmonella typhimurium (Salmonella enterica), with Vibrio alginolyticus, in the data set with Listeria monocytogenes and in the data set on Priestia megaterium was 80 µg/mL (≈ 68.2 µM) throughout. The hemolysis in data set [1] was 5%. In addition, the MIC result in the data set on Klebsiella pneumoniae is “inactive”.

With H-ALSGDAFLRF-NH2, the MIC entry in the data set with Pseudomonas aeruginosa, in the data set on Enterococcus faecalis, with Staphylococcus aureus, in the data set with Salmonella typhimurium (setting [11]), in the data set with Listeria monocytogenes and with Klebsiella pneumoniae was “inactive” in each case. The MIC in the data set with Vibrio aestuarianus was 640 µg/mL; in the data set with Escherichia coli, 640 µg/mL; in the data set on Vibrio harveyi it was above 640 µg/mL; against Vibrio splendidus, 320 µg/mL; against Vibrio alginolyticus, 320 µg/mL; in the data set on Priestia megaterium, 640 µg/mL.

Regarding `CC(C)C[C@H](NC(=O)[C@H](C)N)C(=O)N[C@@H](CO)C(=O)NCC(=O)NN(CCCCN)CC(=O)N[C@@H](C)C(=O)N[C@@H](Cc1ccccc1)C(=O)N[C@@H](CC(C)C)C(=O)N[C@@H](CCCNC(=N)N)C(=O)N[C@@H](Cc1ccccc1)C(N)=O` (H-ALSG[X4]AFLRF-NH2), the values for the MIC in the data set with Pseudomonas aeruginosa and against Vibrio splendidus were above 640 µg/mL and 320 µg/mL (≈ 285 µM), respectively. For the same compound, the MIC result with Vibrio aestuarianus, with Escherichia coli, in the data set on Vibrio harveyi, in the data set with Enterococcus faecalis, in the data set with Staphylococcus aureus and in the data set with Salmonella typhimurium (setting [11]) was “inactive” each time. The MIC result in the data set on Vibrio alginolyticus, in the data set on Listeria monocytogenes, with Priestia megaterium and in the data set on Klebsiella pneumoniae was “inactive” throughout.

As for `CC1(C)S[C@@H]2[C@H](NC(=O)[C@H](N)c3ccccc3)C(=O)N2[C@H]1C(=O)O` [AMPICILLIN], the MIC in the data set with Pseudomonas aeruginosa was 320 µg/mL (≈ 916 µM); in the data set on Vibrio aestuarianus, 5 µg/mL (≈ 14.3 µM); in the data set on Escherichia coli it was 5 µg/mL (≈ 14.3 µM); against Vibrio harveyi, above 320 µg/mL; with Vibrio splendidus, 10 µg/mL (≈ 28.6 µM); against Enterococcus faecalis it was 5 µg/mL (≈ 14.3 µM). Also, the MIC with Staphylococcus aureus is 5 µg/mL (≈ 14.3 µM); against Salmonella typhimurium (Salmonella enterica), 5 µg/mL (≈ 14.3 µM); against Vibrio alginolyticus it was above 320 µg/mL; against Listeria monocytogenes it was 5 µg/mL (≈ 14.3 µM); against Priestia megaterium, 20 µg/mL (≈ 57.2 µM); in the data set on Klebsiella pneumoniae, 5 µg/mL (≈ 14.3 µM).

In the case of `CC(C)C[C@H](NC(=O)CN(Cc1cccc2ccccc12)NC(=O)[C@H](C)NC(=O)[C@H](CCCCN)NC(=O)CNC(=O)[C@H](CO)NC(=O)[C@H](CC(C)C)NC(=O)[C@H](C)N)C(=O)N[C@@H](CCCNC(=N)N)C(=O)NN(CC(N)=O)Cc1cccc2ccccc12` (H-ALSGKA[azaβ3(1Nal)]LR-X1), the MIC is 160 µg/mL (≈ 129 µM) against Pseudomonas aeruginosa; 80 µg/mL (≈ 64.6 µM) with Vibrio aestuarianus; 40 µg/mL (≈ 32.3 µM) against Escherichia coli; 640 µg/mL (≈ 517 µM) against Vibrio harveyi; 320 µg/mL (≈ 258 µM) in the data set with Vibrio splendidus; above 640 µg/mL against Enterococcus faecalis. Further, the minimal inhibitory concentration (MIC) with Staphylococcus aureus is 20 µg/mL (≈ 16.1 µM); in the data set with Salmonella typhimurium (Salmonella enterica) it was 80 µg/mL (≈ 64.6 µM); with Vibrio alginolyticus it was above 640 µg/mL; in the data set with Listeria monocytogenes, 80 µg/mL (≈ 64.6 µM); in the data set with Priestia megaterium, 20 µg/mL (≈ 16.1 µM). For the same compound, the Ratio is 8 in [3], 8 in data set [5], 32 in data set [6] and 10 in [10]. The Activity result with CHO-K1 [4] is on record as “Non-toxic”; with CHO-K1 [7] it was “Toxic”. Also, in data set [8], the HC50 was found to be 200 µg/mL. In [9], the viability at 36 h, 160 ug/ml was determined as 78%. In addition, the MIC result with Klebsiella pneumoniae is “inactive”.

`CC(C)C[C@H](NC(=O)CN(Cc1ccc2ccccc2c1)NC(=O)[C@H](C)NC(=O)[C@H](CCCCN)NC(=O)CNC(=O)[C@H](CO)NC(=O)[C@H](CC(C)C)NC(=O)[C@H](C)N)C(=O)N[C@@H](CCCNC(=N)N)C(=O)NN(CC(N)=O)Cc1ccc2ccccc2c1` (H-ALSGKA[X2]LR-X3): the MIC with Pseudomonas aeruginosa is 320 µg/mL (≈ 258 µM); in the data set with Vibrio aestuarianus it was 80 µg/mL (≈ 64.6 µM); in the data set on Escherichia coli it was 160 µg/mL (≈ 129 µM); with Vibrio harveyi, 640 µg/mL (≈ 517 µM); in the data set with Vibrio splendidus, 640 µg/mL (≈ 517 µM); in the data set with Enterococcus faecalis, above 640 µg/mL. Also, the MIC against Staphylococcus aureus is 40 µg/mL (≈ 32.3 µM); against Salmonella typhimurium (Salmonella enterica), 160 µg/mL (≈ 129 µM); in the data set with Vibrio alginolyticus, above 640 µg/mL; against Listeria monocytogenes it was 160 µg/mL (≈ 129 µM); against Priestia megaterium, 80 µg/mL (≈ 64.6 µM); in the data set on Klebsiella pneumoniae, above 640 µg/mL. Moreover, in data set [2], the viability at 36 h, 640 ug/ml turned out to be 47%.

These data come from ChEMBL document CHEMBL2029211, “From a marine neuropeptide to antimicrobial pseudopeptides containing aza-β(3)-amino acids: structure and activity” (J Med Chem, 2012).
